Data set [1] concerns ADP-induced platelet aggregation. The data set can be described thus: ADP-induced platelet aggregation in whole blood, impedance aggregometry. Format: in vivo, human. The conditions noted are these: for mean %inhibition of platelet aggregation: all subjects.
For data set [2] the following is noted: two-step process in the liver; ref 8 9; cited from earlier work.
Data set [3] can be described thus: Safety assessment, treatment emergent adverse events. As to conditions: A n=40, B n=39. Format: in vivo, human. An outline of the steps:
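Healthy Indian adults (18–45 y, BMI 18.50–29.90 kg/m²) were CYP2C19-genotyped at two laboratories as *1/*1 or *2/*2. Randomised two-period crossover: loading dose day 1, then once-daily maintenance doses days 2–6, with a washout of at least 14 days. The investigator recorded adverse events throughout the study, along with PT/PTT, vital signs, ECGs, haematology, blood chemistry, urinalysis and physical examinations.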

The next data set relates to CYP2C19. As to conditions: ref 8 9; cited from earlier work.

Where a name gives a salt, the structure may show the parent alone.

On to `COC(=O)[C@H](c1ccccc1Cl)N1CCc2sccc2C1` [Clopidogrel, Hydrogen sulfate;hydron;methyl (2S)-2-(2-chlorophenyl)-2-(6,7-dihydro-4H-thieno[3,2-c]pyridin-5-yl)acetate], for which the “mean %inhibition of platelet aggregation” value in data set [1] (6 hours postdose (loading dose: AT-10 40 mg, clopidogrel 300 mg)) came to 18.53%. For the same compound, in data set [1] (6 hours postdose on day 6 (maintenance dose: AT-10 10 mg, clopidogrel 75 mg)), the “mean %inhibition of platelet aggregation” value is listed as 51.19%. For the same compound, the “time at which inhibition of ADP-induced platelet aggregation reaches the peak” value in data set [1] (postdose) is listed as “around 6 hours”. The “share of the drug converted to the active metabolite H4” value in data set [2] is given as 15%. In addition, in data set [3], the “Treatment emergent adverse events: Anxiety” value is recorded as 00.0 (00.0) n (%) E; the “Treatment emergent adverse events: Cough” value is 00.0 (00.0) n (%) E; the “Treatment emergent adverse events: Psychiatric disorders” value is 00.0 (00.0) n (%) E; the “Treatment emergent adverse events: Respiratory, thoracic and mediastinal disorders” value is given as 00.0 (00.0) n (%) E. In addition, the “contribution of CYP2C19 to the first metabolic step (Step 1)” value in the data set on CYP2C19 is recorded as 45%.

Source of the values: PMC11815446 (Open Heart, 2025).
